Active and inactive are the calls of the source. The rule behind the calls is not given here.
What was measured:
HepG2 [1] = test: Antitumor activity against human HepG2 cells xenografted in BALB/C nude mouse assessed as tumor growth at 40 mg/kg, ip treated twice per week for 25 days relative to control; assay type: functional
Summary of the method: (§1)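 Female BALB/c nude mice, 5–6 weeks old, with subcutaneous flank xenografts of 8 × 10⁶ HepG2 cells. Randomized when tumors reached ~150–200 mm³. Dosed ip twice weekly for 25 days at 40 mg/kg; vehicle was saline with 10% DMSO (n = 6 vehicle, n = 5 per treated group). Caliper measurements every other day, volume = 0.5 × L × W². Tumors excised and weighed at end. Mean ± SD; t-test versus vehicle.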

HepG2 [2] = test: Antitumor activity against human HepG2 cells xenografted in BALB/C nude mouse assessed as tumor weight at 40 mg/kg, ip treated twice per week for 25 days (reference value: 0.84 +/- 0.09 g); assay type: functional; summary of the method: as §1
Mus musculus = test: Toxicity against BALB/C nude mouse xenografted with human HepG2 cells assessed as body weight loss at 40 mg/kg, ip treated twice per week measured at day 19 post dose; assay type: organism-based; conditions: in vivo
Summary of the method: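 HepG2 subcutaneous xenografts (8 × 10⁶ cells, flank) in female BALB/c nude mice aged 5–6 weeks. At ~150–200 mm³ tumors, ip dosing at 40 mg/kg twice weekly for 25 days; vehicle was saline with 10% DMSO. Body weight tracked every other day from day 1 to day 25. Mean ± SD; t-test versus vehicle.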

HepG2 [3] = test: Cell cycle arrest in human HepG2 cells accumulation at S phase at 1 uM after 24 hrs by propidium iodide staining-based flow cytometric analysis (reference value: 45.44%); assay type: functional
Summary of the method: (§2)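 HepG2 seeded at 2 × 10⁵ cells/well in DMEM + 10% FBS. Treated 24 h at 1, 2.5 or 5 µM. Fixed overnight in cold 75% ethanol at 4 °C, RNase-treated 30 min at 37 °C, then propidium iodide-stained 30 min in the dark. Analysed by flow cytometry. Mean ± SD; representative of three independent experiments.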

CNE-2 = test: Cytotoxicity against human CNE2 cells assessed as reduction in cell viability after 48 hrs by MTT assay; assay type: functional, cell-based; conditions: CNE-2, 48 h
Summary of the method: (§3)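 Cells at 3–4 × 10⁴/mL in DMEM + 10% FBS, pre-incubated 24 h in 5% CO₂. Then exposed 48 h to serial dilutions at 1, 5, 10, 20 and 50 µM; final DMSO <0.1%. MTT (5 mg/mL solution) added for 4 h at 37 °C, supernatant removed, formazan dissolved in DMSO, colorimetric read-out.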

HepG2 [4] = test: Cell cycle arrest in human HepG2 cells accumulation at S phase at 2.5 uM after 24 hrs by propidium iodide staining-based flow cytometric analysis (reference value: 45.44%); assay type: functional; summary of the method: as §2
HepG2 [5] = test: Cytotoxicity against human HepG2 cells assessed as reduction in cell viability after 48 hrs by MTT assay; assay type: functional, cell-based; conditions: HepG2, 48 h; summary of the method: as §3
[6] = target: T1, DNA topoisomerase 1 (Homo sapiens) (UniProt P11387); test: Inhibition of recombinant human topoisomerase-1-mediated relaxation of supercoiled pBR322 DNA at 500 uM after 30 mins by ethidium bromide staining based assay
T1 sequence (whole entry): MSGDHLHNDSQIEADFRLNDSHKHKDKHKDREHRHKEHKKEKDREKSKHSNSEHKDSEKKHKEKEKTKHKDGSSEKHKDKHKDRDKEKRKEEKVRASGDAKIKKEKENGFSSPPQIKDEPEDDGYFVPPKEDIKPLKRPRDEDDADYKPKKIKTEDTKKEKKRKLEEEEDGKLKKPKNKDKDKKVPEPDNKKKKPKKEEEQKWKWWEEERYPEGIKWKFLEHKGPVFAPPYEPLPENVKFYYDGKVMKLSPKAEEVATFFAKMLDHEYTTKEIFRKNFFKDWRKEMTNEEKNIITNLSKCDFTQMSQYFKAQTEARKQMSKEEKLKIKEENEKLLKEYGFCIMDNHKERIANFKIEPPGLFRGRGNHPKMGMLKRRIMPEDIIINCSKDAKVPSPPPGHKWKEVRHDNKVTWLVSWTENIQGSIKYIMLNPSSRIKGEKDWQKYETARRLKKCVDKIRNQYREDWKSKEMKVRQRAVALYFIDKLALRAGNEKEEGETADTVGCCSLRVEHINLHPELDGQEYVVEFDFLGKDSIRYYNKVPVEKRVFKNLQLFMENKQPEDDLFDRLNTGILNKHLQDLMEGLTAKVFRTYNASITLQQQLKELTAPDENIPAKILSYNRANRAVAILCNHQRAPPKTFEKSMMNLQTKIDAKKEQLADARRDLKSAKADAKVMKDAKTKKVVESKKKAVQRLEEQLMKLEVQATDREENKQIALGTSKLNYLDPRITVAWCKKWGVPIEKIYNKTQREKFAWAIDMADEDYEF
Summary of the method: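 Reactions stopped with loading buffer containing 0.5% SDS, bromophenol blue and 15% glycerol. Products run on a horizontal 0.8% agarose gel in 1× TAE at 4 V/cm for 40 min at room temperature. Gel stained with ethidium bromide and imaged.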

HepG2 [7] = test: Cell cycle arrest in human HepG2 cells accumulation at S phase at 5 uM after 24 hrs by propidium iodide staining-based flow cytometric analysis (reference value: 45.44%); assay type: functional; summary of the method: as §2
A549 = test: Cytotoxicity against human A549 cells assessed as reduction in cell viability after 48 hrs by MTT assay; assay type: functional, cell-based; conditions: A549, 48 h; summary of the method: as §3
HepG2 [8] = test: Antitumor activity against human HepG2 cells xenografted in BALB/C nude mouse assessed as tumor volume at 40 mg/kg, ip treated twice per week for 25 days (reference value: 1185.78 +/- 137.44 mm3); assay type: functional

SMILES | T/C (HepG2 [1]) | Activity (HepG2 [2]) | Activity (Mus musculus) | Activity (HepG2 [3]) | IC50 (CNE-2) | Activity (HepG2 [4]) | IC50 (HepG2 [5]) | inhibition [6] | Activity (HepG2 [7]) | IC50 (A549) | Activity (HepG2 [8])
CCc1c2c(nc3ccc(OC(=O)N4CCC(N5CCCCC5)CC4)cc13)-c1cc3c(c(=O)n1C2)COC(=O)[C@]3(O)CC [IRINOTECAN] | 35.08% | 0.47 g | Toxic | – | – | – | – | – | – | – | –
OCCCC[C@@H]1[C@H]2CCCN3CCC[C@H](CN1Cc1cn(Cc4ccc(Br)cc4)c4ccccc14)[C@@H]23 | 55.99% | 0.61 g | – | 55.77% | 3.5 µM | 60.68% | 3.1 µM | Active | 64.17% | 22.1 µM | 737.04 mm3

— ChEMBL document CHEMBL4152337, “Novel indolo-sophoridinic scaffold as Topo I inhibitors: Design, synthesis and biological evaluation as anticancer agents” (Eur J Med Chem, 2018)
